Converted amounts (≈) assume the structure as drawn.
How the values were obtained:
Assay type in all cases: functional
Helicobacter pylori [1] = assay: Minimal concentration needed to inhibit 90% of Helicobacter pylori strain
Summary of the method: (§1)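 Agar dilution MICs on 20 clinical H. pylori strains, two metronidazole resistant, in Columbia agar with horse serum and yeast extract. DMSO solutions diluted twofold serially in agar. Inocula at 0.5 McFarland in Wilkins Chalgren broth, incubated 37 C for 72 h, 10% CO2, microaerobic. MIC50/MIC90 taken as the lowest concentration inhibiting 50% or 90% of strains.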

Helicobacter pylori [2] = assay: Minimal concentration needed to inhibit Helicobacter pylori strain
Helicobacter pylori [3] = assay: Minimal concentration needed to inhibit 50% of Helicobacter pylori strain; summary of the method: as §1
Helicobacter pylori [4] = assay: Inhibitory activity was determined against 102R strain of Helicobacter pylori
Helicobacter pylori [5] = assay: Inhibitory activity was determined against NCTC-11637 strain of Helicobacter pylori
Helicobacter pylori [6] = assay: Minimal concentration needed to inhibitH. pylori strain

SMILES	MIC90 (Helicobacter pylori [1]) [µg/mL]	MIC (Helicobacter pylori [2]) [µg/mL]	MIC50 (Helicobacter pylori [3]) [µg/mL]	MIC (Helicobacter pylori [4]) [µg/mL]	MIC (Helicobacter pylori [5]) [µg/mL]	MIC (Helicobacter pylori [6]) [µg/mL]
N#C/N=[N+](\[O-])c1ccc(C(=O)NCCCC/N=C(\NC#N)NCCCOc2cccc(CN3CCCCC3)c2)cc1	4 (≈ 7.15 µM)	–	2 (≈ 3.57 µM)	8 (≈ 14.3 µM)	4 (≈ 7.15 µM)	0.25 (≈ 0.447 µM)
N#C/N=[N+](\[O-])c1ccc(C(=O)NCCCCCC/N=C(\NC#N)NCCCOc2cccc(CN3CCCCC3)c2)cc1	2 (≈ 3.4 µM)	–	1 (≈ 1.7 µM)	2 (≈ 3.4 µM)	1 (≈ 1.7 µM)	0.25 (≈ 0.425 µM)
Cc1ncc([N+](=O)[O-])n1CCO [METRONIDAZOLE]	8 (≈ 46.7 µM)	–	0.25 (≈ 1.46 µM)	8 (≈ 46.7 µM)	16 (≈ 93.5 µM)	0.031 (≈ 0.181 µM)

The next lines start with the values.

MIC90 (Helicobacter pylori [1]) [µg/mL]	MIC (Helicobacter pylori [2]) [µg/mL]	MIC50 (Helicobacter pylori [3]) [µg/mL]	MIC (Helicobacter pylori [4]) [µg/mL]	MIC (Helicobacter pylori [5]) [µg/mL]	MIC (Helicobacter pylori [6]) [µg/mL]	SMILES
16 (≈ 30.1 µM)	0.25 (≈ 0.47 µM)	8 (≈ 15 µM)	8 (≈ 15 µM)	16 (≈ 30.1 µM)	–	N#C/N=[N+](\[O-])c1ccc(C(=O)NCC/N=C(\NC#N)NCCCOc2cccc(CN3CCCCC3)c2)cc1
0.031 (≈ 0.162 µM)	–	0.016 (≈ 0.0837 µM)	0.031 (≈ 0.162 µM)	0.0078 (≈ 0.0408 µM)	< 0.0039	N#C/N=[N+](\[O-])c1ccc(C(=O)O)cc1
